Sampled rows, rich in hits. Any-hit rate of the full collection: about 2.2%.
miR122 inh: miR-122 Renilla sensor signal increase in Huh7, primary screen, miR-122 inhibitor project, cell-based, single point, plate reader | Huh7 miR-122 Renilla luciferase sensor, 48 h; neutral wells = 0, positive control = 100 | activation (reporter increase), % at 12.5 µM | 0.3% of 340,000 active;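 active = mean replicate activation score at least 90 and every replicate individually at or above 90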;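 also: higher luciferase means less miR-122 activity so hits act as miR-122 inhibitors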
NR2E3 ag-1: NR2E3 agonists in two-hybrid cells, primary screen, cell-based, luminescence, CHO-S, Gal4-NCOR/VP16-NR2E3; luciferase; inhibition of corepressor binding, % at 3.98 µM; 0.35% of 360,000 active;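 active = inhibition above the mean of all tested compounds plus 3 SD, cut at about 70% in these data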;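 also: 0% = DMSO with NR2E3 transfected cells and 100% = cells lacking NR2E3 construct; higher means lower luciferase signal from less NR2E3 corepressor binding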
FGF22 binding: binders of human FGF22 protein, primary screen, FGF22 synaptogenesis inhibitor project, biophysical, thermal shift, single point. Fibroblast growth factor 22 (Homo sapiens), Q9HCT0. recombinant FGF22 thermal shift, SYPRO orange fluorescence; percent of sucrose octasulfate shift, DMSO zero. activity (Tm shift, normalised), % at 9.99 µM. 1.5% of 340,000 active. AID 651658, 2012;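 active = mean Tm shift, scaled 0 neutral to 100 positive control, at about 1.3% or above, every replicate too, limit read from the data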
Target sequence (Q9HCT0 whole entry, looked up): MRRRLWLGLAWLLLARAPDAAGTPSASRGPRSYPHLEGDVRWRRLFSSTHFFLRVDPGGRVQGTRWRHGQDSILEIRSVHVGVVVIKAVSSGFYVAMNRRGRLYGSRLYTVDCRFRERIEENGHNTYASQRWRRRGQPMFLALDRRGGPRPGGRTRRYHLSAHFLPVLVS
NR2E3 ag-2: inhibitors of NR2E3-RetCOR corepressor binding, primary screen, NR2E3 agonist project, biochemical, TR-FRET, GST-NR2E3, biotin-RetCOR; Photoreceptor-specific nuclear receptor (Homo sapiens), Q9Y5X4; 1536-well; inhibition of corepressor binding, % at 4.78 µM; 0.12% of 320,000 active; AID 2300, 2010;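 active = percent inhibition above the cutoff of mean plus 3 SD of all tested compounds, set per screening campaign, cut at about 20% in these data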;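 also: 0% = DMSO wells and 100% = biotin wells as full block of FRET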
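Format: 1536-well format; test system: GST-NR2E3 and biotin-RetCOR proteins; read-out basis: percent inhibition of TR-FRET ratio; timing: 5 h incubation at 4 °C; detection: time-resolved FRET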
697 NFkB inh: inhibitors of PMA/ionomycin-induced NF-kB reporter, 697 cells, primary screen, B-cell NF-kB inhibitor project, cell-based, luminescence, uHTS. 697 B-cell NF-kB luciferase reporter, 16 h. inhibition, % at 4 µM. 0.33% of 330,000 active. AID 435022, 2010; in the data active = inhibition above about 35%
Jurkat NFkB inh: inhibitors of induced NF-kB luciferase reporter, primary screen, TCR NF-kB activation inhibitor project, cell-based, luminescence, uHTS; inhibition, % at 4 µM; Jurkat, PMA/ionomycin-induced NF-kB luciferase reporter; 0.53% of 330,000 active; in the data active = inhibition above about 50%
697 NFkB conf: PMA/ionomycin-induced NF-kB reporter inhibitors, 697 retest, confirmation, B-cell NF-kB inhibitor project, cell-based, luminescence, single concentration. shares compounds with 697 NFkB inh. 697 B-cell NF-kB luciferase, 16 h. 35% of 2,000 active. inhibition, % at 4 µM; in the data active = inhibition mostly above about 28%, no sharp cut-off; inactive = mostly below about 22%
* marks the source's active call; other numbers are inactive results; / = no result shown; [ ] = another dose, or the depositor's remark.

SMILES | miR122 inh | NR2E3 ag-1 | FGF22 binding | NR2E3 ag-2 | 697 NFkB inh | Jurkat NFkB inh | 697 NFkB conf
C[C@H](CO)N1C[C@H](C)[C@H](CN(C)C)Oc2cc(-c3cccc(C(=O)N(C)C)c3)ccc2S1(=O)=O | 0[16.7 µM] | / | 0 | / | / | / | /
CC(C)c1ccc(C(O)Cc2nc3ccccc3n2C)cc1 (centres undefined) | / | -37 | 0 | -2 | -74 | -43 | /
O=C(Oc1cccc(/C=N/Nc2nc(Nc3ccccc3)nc(N3CCOCC3)n2)c1)c1ccco1 | / | 47 | / | 1 | 43* | -76 | 49*
O=C(C[C@H]1C=C[C@@H](NC(=O)Nc2cc(F)ccc2F)[C@@H](CO)O1)Nc1ccc(-c2ccccc2)cc1 | / | / | 1 | / | / | / | /
COc1cc(C(=O)Nc2ccc(C(=O)c3cccs3)cc2)cc(OC)c1OC | -7 | 10 | 0 | -2 | 37* | 22 | 6
CCc1n[nH]c(=S)n1/N=C/c1cc(Br)c(O)c(OC)c1 | / | -42 | 0 | -2 | 36* | -1 | -2
O=C(CCCN1C(=O)/C(=C/c2ccccc2Cl)SC1=S)NNC(=O)c1ccc(Cl)cc1 | / | -9 | 0 | 0 | 61* | 19 | 52*
COc1ccc(/C=C/c2ccccc2)cc1[C@H]1[C@H]2C=CC[C@@H](C)[C@@H]2C(=O)N1Cc1ccccc1 | -3 | -17 | / | 2 | 65* | 20 | 32*
COc1cc(/C=C2\SC(=Nc3ccccc3)N(CCc3c[nH]c4ccccc34)C2=O)ccc1OC(C)C(=O)O (centres undefined) | / | -4 | / | 3 | -8 | -9 | /
Cc1cc2c(c(=O)o1)[C@@]1(C(=O)N(C)c3ccc([N+](=O)[O-])cc31)C1=C(CCCC1=O)O2 | / | / | 41 | / | / | / | /
CCN(CC)CCOC(=O)c1ccc(NC(=O)CCCN2C(=O)S/C(=C/c3ccc(OC)cc3)C2=S)cc1 | -1 | 40 | / | 1 | 52* | -13 | 60*
CC(=O)Nc1ccccc1C(F)(F)F | -2 | -2 | 0 | 2 | 5 | 9 | /
O=C(N/N=C/c1sc(N2CCOCC2)nc1-c1ccccc1)c1ccccc1F | / | / | / | 0 | 40* | 6 | 21
Cn1nc(-c2ccc(N3CCOCC3)c(NS(=O)(=O)c3ccccc3)c2)c2ccccc2c1=O | -6 | -17 | 0 | -1 | 61* | 16 | 33*
Cc1ccc(NC(=S)c2nc3ccccc3s2)cc1 | 4 | 16 | / | 1 | -368 | -117 | -196
Cn1cc(SCC(=O)NCc2ccc(F)cc2)c2ccccc21 | / | -13 | 0 | -1 | 40* | -9 | -8
Fc1ccc(C2=Nn3c(nnc3-c3n[nH]c4c3CCC4)SC2)cc1 | -1 | -16 | / | 5 | 44* | -9 | 53*
O=C(CCCN1C(=O)/C(=C\c2ccccc2)SC1=S)Nc1cccc(C(=O)O)c1 | -3 | -21 | / | 1 | 16 | 0 | /
C[C@@H]1CN([C@@H](C)CO)C(=O)c2cc(NC(=O)C3CC3)ccc2O[C@H]1CN(C)Cc1ccc2c(c1)OCO2 | 30[16.7 µM] | / | 0 | / | / | / | /
CCC(=O)N1CC2(C1)CN(S(=O)(=O)c1ccccc1)[C@@H](CO)c1[nH]c3cc(OC)ccc3c12 | / | / | 0 | / | / | / | /
CC1CC(C)CN(S(=O)(=O)c2ccc(C(=O)NCCCn3ccnc3)cc2)C1 (centres undefined) | -15 | 26 | / | 2 | 70* | 2 | 50*
O=[N+]([O-])c1cccc(-c2nnc(CNC3CC3)o2)c1 | / | 12 | 1 | 3 | 11 | 11 | /
Cc1cc(Nc2ccccc2N2CCOCC2)n2ncnc2n1 | -1 | 8 | / | 0 | 35* | 4 | 25
COc1ccc(NC(=O)N2C[C@@H](O)COC[C@H]3O[C@H](CC(=O)N4CCOCC4)CC[C@@H]32)cc1 | 5[16.7 µM] | / | 0 | / | / | / | /

High-throughput results deposited in PubChem by several laboratories.
